Hits are enriched below; roughly 2.9% of the tested compounds scored in any of these assays.
Dynein transport = blocks dynein driven cargo transport along microtubules; 3617.4 mouse cells, GR-EGFP nuclear translocation imaging; test concentration mostly 20 µM; stimulated with dexamethasone, 1 µM; hits give low values; z-score, hits read low; 0.47% of 220,000 active; AID 1381;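 active = plate z-score of nuclear minus cytoplasmic receptor signal below a set negative limit, without overly bright fluorescence or cell loss, cut at about -3.5 in these data, passing the limit was not always enough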;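 note: z-score of nuclear minus cytoplasmic ring GR-EGFP intensity difference per well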
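Buffer or medium: tetracycline-free induction medium containing charcoal-stripped FBS / Reagent: dexamethasone agonist, 1.0 µM final, for 30 min / Technique: automated 10x imaging of fixed Hoechst-stained cells / Times: induction 48 h, compound 1 h, agonist 30 min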
ATG4B inh = ATG4B (human) cysteine protease inhibition. 0.51% of 340,000 active. ATG4B cleavage of LC3-PLA2, NBD-HPC fluorescence, 1 h. AID 504462. inhibition, % at 8.33 µM. Q9Y4P1; in the data active = inhibition above about 40%
Target sequence (Q9Y4P1 whole entry, looked up): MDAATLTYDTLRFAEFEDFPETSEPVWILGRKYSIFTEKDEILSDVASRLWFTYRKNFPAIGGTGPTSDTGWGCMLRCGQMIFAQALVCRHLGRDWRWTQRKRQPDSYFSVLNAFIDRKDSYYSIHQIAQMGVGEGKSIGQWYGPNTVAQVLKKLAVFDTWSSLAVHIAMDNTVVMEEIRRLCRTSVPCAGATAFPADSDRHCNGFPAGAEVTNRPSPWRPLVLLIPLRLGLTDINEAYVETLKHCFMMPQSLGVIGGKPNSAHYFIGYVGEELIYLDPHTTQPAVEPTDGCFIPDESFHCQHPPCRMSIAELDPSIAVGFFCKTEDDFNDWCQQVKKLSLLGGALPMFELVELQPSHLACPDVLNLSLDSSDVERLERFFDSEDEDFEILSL
MEKK3 PB1 HTS = MEKK3-MEK5 PB1 interaction, increase or decrease. Q99759. bead-based flow cytometry, Alexa488-MEK5 binding to MEKK3; actives lie on both sides; 0 = blocked by unlabeled MEK5, 100 = vehicle. binding response (% of control), % at 10 µM. 1.4% of 290,000 active. AID 1529;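 active = binding response more than 3 SD above or below the average of its plate-row segment, actives on both sides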;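 note: Alexa488 bead fluorescence after subtracting the streptavidin-only scavenger bead signal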
MEKK2 WT-MEK5 = raises or lowers MEK5 binding to wildtype human MEKK2 PB1 domain. Q9Y2U5. bead flow cytometry, Alexa488-MEK5 binding to MEKK2 WT; actives lie on both sides. binding response (% of control), % at 10 µM. 1.1% of 290,000 active; in the data active = binding response below about 67% or above about 130%
MEKK2mut PB1 HTS = signal of MEK5 binding to mutant human MEKK2 PB1 domain. AID 1530. bead flow cytometry, Alexa488-MEK5 binding to MEKK2 mutant. percent response, % at 10 µM. 0.35% of 290,000 active; in the data active = percent response above about 24%, passing the limit was not always enough
B2AR ag = agonists of human beta-2 adrenergic receptor inducing internalization | Am2.2-beta2AR cells, FAP receptor internalization, flow cytometry | 0.43% of 340,000 active | P07550 | response, % (concentration not given with the values) | AID 504454;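 active = response above a set limit, near 3 SD of response in nonfluorescent compounds, cut at about 42% in these data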
MEKK2wt confirm = raises or lowers MEK5 binding to wildtype human MEKK2, retest; 2.4% of 5,900 active; shares compounds with MEKK3 PB1 HTS; bead flow cytometry, Alexa488-MEK5 binding to MEKK2 WT; actives lie on both sides; binding response (% of control), % at 10 µM; AID 1892; in the data active = binding response below about 16% or above about 210%; inactive = in between
MEKK2mut-MEK5 = signal of MEK5 binding to mutant human MEKK2, retest; shares compounds with MEKK3 PB1 HTS; bead flow cytometry, Alexa488-MEK5 binding to MEKK2 mutant; percent response, % at 10 µM; 2% of 5,900 active; AID 1893; in the data active = percent response mostly above about 71%, no sharp cut-off; inactive = mostly below about 38%;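 note: higher means compound restores mutant binding toward wildtype level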
MEKK3 confirm = confirmation of inhibitors of MEK5 binding to human MEKK3 | 1.8% of 5,900 active | shares compounds with MEKK3 PB1 HTS | binding response (% of control), % at 10 µM | bead flow cytometry, Alexa488-MEK5 binding to MEKK3; hits give low values;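 active = binding response below 72% of control, or above a set upper limit, though filed actives all read lower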;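 note: 100% = DMSO only wells and 0% = binding blocked by excess unlabeled MEK5; lower values mean stronger disruption of MEK5 binding to MEKK3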
Starred values were filed as active, the others as inactive; . = no result given; [ ] = another dose, or the depositor's remark.

SMILES	Dynein transport	ATG4B inh	MEKK3 PB1 HTS	MEKK2 WT-MEK5	MEKK2mut PB1 HTS	B2AR ag	MEKK2wt confirm	MEKK2mut-MEK5	MEKK3 confirm
COc1ccc(/C=C/C(=O)c2ccc3c(c2)OCCO3)cc1[N+](=O)[O-]	-1	-5	132*	120	6	10	97	-3	97
S=C(NCc1ccc(Cl)cc1)Nc1ccccc1	0.089	14	102	102	0	-5	.	.	.
CCc1cc2cc(C)cc(C)c2nc1Cl	-0.39	5	138*	123	5	-4	95	-28	98
CCN(CC)C1=CC2=CC(=C(C#N)C#N)CCC2CC1 (stereo unspecified)	-2.7	-113	93	90	-6	.	.	.	.
O=C(Nc1cccc2ccccc12)NC1Cc2ccccc2C1	1.4	3	73*[inhibitor]	82	-10	1	111	3	98
CCCOc1ccc(C(=O)NCC(c2cccs2)N(C)C)cc1 (stereo unspecified)	2	1	95	100	-2	-2	.	.	.
COc1ccc(C(CCN2CCCC(C)C2)c2c(OC)cc(OC)c3c2OC(=O)CC3c2cc(OC)c(OC)c(OC)c2)cc1 (stereo unspecified)	0.69	5	114	145*	14	17	130	35	106
CC1(C)CC(=O)C=C(CN2C(=O)c3ccccc3C2=O)C1=O	.	0	.	.	.	-2	.	.	.
CCc1cc(=O)oc2c(C)c(OCC(=O)NC3CC(C)(C)NC(C)(C)C3)ccc12	.	1	99	102	1	-6	.	.	.
Cn1c(C(=O)NCCCN2CCc3ccccc3C2)cc2c(=O)n(C)c3ccccc3c21	1.1	1	104	143*	16	14	122	12	101
Cc1ccc(Cl)cc1N1CCN(C(=O)Cc2cn(C)c3ccccc23)CC1	-0.051	-12	130*	117	5	-1	106	4	107
O=[N+]([O-])c1ccc(/C=N/Nc2ccc3ccccc3c2)o1	-1.7	-11	88	2.0*[inhibitor]	-2	-20	103	1	100
Cc1csc(C(C)NC(=O)c2ccc(OC3CCN(CCc4ccccc4)CC3)cc2)n1 (stereo unspecified)	.	25	99	105	7	6	.	.	.
Cc1nc(N2CCN(C)CC2)c2sc(=S)n(-c3ccccc3)c2n1	0.81	5	82	88	-6	-1	.	.	.
Cc1ccc(F)cc1NC(=S)NCCc1ccccc1	-0.11	7	101	98	-2	-6	.	.	.
FCCCOc1ccc(-c2nccc(-c3ccc(Cl)cc3)n2)cc1	-0.52	9	77*[inhibitor]	91	-15	0	105	7	106
CN(C)c1ccc(C2/C(=C(/O)c3ccccc3)C(=O)C(=O)N2CCCC(=O)O)cc1 (stereo unspecified)	0.22	5	107	105	-3	7	.	.	.
CCC(C)NS(=O)(=O)c1ccc(S(=O)(=O)N(CCc2ccc(OC)c(OC)c2)Cc2cccs2)cc1 (stereo unspecified)	-0.22	3	147*	107	-1	2	99	-2	102
COc1ccc(C2CC(c3ccccc3)=NN2S(=O)(=O)c2ccccc2)cc1 (stereo unspecified)	-1	-4	20*[inhibitor]	103	50	-37	91	-17	85
CCN(CC)CCNC(=O)CS(=O)Cc1nc(-c2ccc(Cl)cc2)oc1C (stereo unspecified)	0.52	-4	49*[inhibitor]	62	-21	-3	111	12	109
COc1cccc(Nc2c(Nc3cccc(OC)c3)c(=O)c2=O)c1	.	-4	102	102	6	27	.	.	.
CCOc1ccc(NC(=S)N(CCCN2CCCC2)Cc2cccn2Cc2ccc(Cl)cc2)cc1	0.75	-6	110	186*	3	-2	147	21	105
Cc1cc2cc(CN(CC3CCCO3)C(=S)NCc3ccco3)c(=O)[nH]c2cc1C (stereo unspecified)	-0.23	-7	147*	103	0	-2	102	-1	100
Cc1csc(SCC(=O)Nc2sccc2C(N)=O)n1	-0.22	0	2.0*[inhibitor]	1.0*[inhibitor]	-16	-2	95	-3	101
CCOc1ccc(CNC(=O)CCC(=O)n2nc(C)c3ccccc32)cc1	.	-3	104	102	1	-8	.	.	.
SMILES	Dynein transport	ATG4B inh	MEKK3 PB1 HTS	MEKK2 WT-MEK5	MEKK2mut PB1 HTS	B2AR ag	MEKK2wt confirm	MEKK2mut-MEK5	MEKK3 confirm
CCN1CCN(C(=O)C(=O)c2cn(CC(=O)N3CCCC3)c3ccccc23)CC1	.	-2	99	100	-4	0	.	.	.
CNC(=O)N(O)C1N(NC(=O)Nc2ccccc2)C(=S)SC1(C)C (stereo unspecified)	0.094	6	.	.	.	-3	.	.	.
O=[N+]([O-])c1ccccc1-c1ccc(/C=N/n2cnnc2)o1	0.0063	2	104	109	6	0	.	.	.
COc1cc(OC)c(-c2sc(Nc3ccccc3)n[n+]2-c2ccc(F)cc2)cc1OC	.	4	95	88	-9	1	.	.	.
CC(Sc1nc2ccccc2o1)C(=O)O (stereo unspecified)	2	-14	-3.0*[inhibitor]	-39*[inhibitor]	-21	2	103	3	104
N=C1CCCN1CC(=O)c1ccc(Br)cc1	-0.011	-9	143*	108	0	4	100	-3	102
Cn1c(=O)[nH]c(=O)c2c1nc(SCC(=O)O)n2Cc1ccccc1	.	7	102	105	27*	5	106	4	104
O=C(CN1C(=O)NC(c2ccccc2)(c2ccccc2)C1=O)NC1CCCCC1	.	-1	.	.	.	2	.	.	.
Cc1csc(-c2cnn(-c3ccccc3)c2NC(=O)c2cccc(C(F)(F)F)c2)n1	-0.47	-9	131*	119	7	-5	109	8	102
O=S(=O)(c1ccccc1)N1CCN(CCO)CC1	.	-1	100	102	-1	2	.	.	.
CN1CCN(c2ccc(NC(=O)c3ccc([N+](=O)[O-])o3)cc2Cl)CC1	.	-7	103	109	2	29	.	.	.
Cc1cccc(-n2c(SCc3cc(=O)n4ccsc4n3)nc3ccccc3c2=O)c1	0.21	4	103	100	0	-4	.	.	.
COc1cc(-c2nc3n(n2)C(c2ccncc2)C(C(N)=O)=C(C)N3)cc(OC)c1OC (stereo unspecified)	0.3	-4	122*	114	5	4	57	-20	85
